Measurements from ChEMBL document CHEMBL2046297, “Synthesis and evaluation of substituted dibenzo[c,e]azepine-5-ones as P-glycoprotein-mediated multidrug resistance reversal agents” (Bioorg Med Chem Lett, 2012).
The source made the active and inactive calls. The rule behind the calls is not given here.

Experiments:
[1] = Antiproliferative activity against multidrug-resistant human K562/A02 cells overexpressing p-glycoprotein after 72 hrs by MTS assay; type: functional, cell-based; conditions: K562/A02, 72 h
How it was run: (§1)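 Growth inhibition of parental K562 and drug-resistant K562/A02 leukemia cells, measured by MTS after 72 h exposure. IC50 is the concentration giving a 50% drop in cell growth. Values are means of three experiments. ADR served as positive control.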

[2] = biological target: ATP-dependent translocase ABCB1 (Homo sapiens, UniProt P08183); test: Inhibition of P-glycoprotein-mediated rhodamine 123 uptake expressed in multidrug-resistant human K562/A02 cells assessed as fluorescence activity ratio at 10 uM after 72 hrs by flow cytometry relative to untreated control; type: cell-based; conditions: k562/a02, 72 h
How it was run: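 Rh123 accumulation in P-gp-overexpressing K562/A02 cells with compound at 10 µM. FAR is the ratio of mean Rh123 fluorescence intensity in treated versus untreated cells. VRP served as positive control.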

K562 [3] = test: Antiproliferative activity against human K562 cells after 72 hrs by MTS assay; type: functional, cell-based; conditions: K562, 72 h; how it was run: as §1
K562/A02 [4] = test: Survival of human K562/A02 cells in presence of adriamycin at 10 uM after 72 hrs by MTS assay
K562/A02 [5] = test: Inhibition of Pgp-mediated multidrug-resistance in human K562/A02 cells assessed as potentiation of adriamycin-induced cytotoxicity after 72 hrs by MTS assay; type: cell-based
How it was run: (§2)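 Chemosensitization was tested by co-treating K562/A02 cells with 2 µM ADR or K562 cells with 0.04 µM ADR, plus compound at 2.5, 5 or 10 µM, for 72 h. Survival was read by MTS and compared with ADR alone. VRP served as positive control.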

K562/A02 [6] = test: Survival of human K562/A02 cells in presence of adriamycin at 2.5 uM after 72 hrs by MTS assay
K562/A02 [7] = test: Inhibition of Pgp-mediated adriamycin efflux in multidrug-resistance human K562/A02 cells assessed as increase in intracellular accumulation of adriamycin after 60 mins by FACS flow cytometry; type: cell-based
How it was run: (§3)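 K562/A02 cells were incubated with 0.5 µM Rh123 or 0.5 µM ADR, with or without 0.33, 3.3 or 10 µM compound, at 37 °C for 30 min. K562 cells received dye only. Cells were washed twice in PBS, resuspended in medium and left 60 min at 37 °C for efflux. Read-out was fluorescence microscopy or flow cytometry (ex/em 488/520 nm Rh123; 488/570 nm ADR). Vehicle was 0.1% DMSO.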

K562 [8] = test: Potentiation of adriamycin-induced cytotoxicity in human K562 cells after 72 hrs by MTS assay; type: functional, cell-based; how it was run: as §2
K562/A02 [9] = test: Inhibition of Pgp-mediated rhodamine-123 efflux in multidrug-resistance human K562/A02 cells assessed as increase in intracellular accumulation of rhodamine-123 after 60 mins by fluorescence microscopic analysis; type: cell-based; how it was run: as §3
K562/A02 [10] = test: Survival of human K562/A02 cells in presence of adriamycin at 5 uM after 72 hrs by MTS assay

Chain of ATP-dependent translocase ABCB1 (P08183 whole entry): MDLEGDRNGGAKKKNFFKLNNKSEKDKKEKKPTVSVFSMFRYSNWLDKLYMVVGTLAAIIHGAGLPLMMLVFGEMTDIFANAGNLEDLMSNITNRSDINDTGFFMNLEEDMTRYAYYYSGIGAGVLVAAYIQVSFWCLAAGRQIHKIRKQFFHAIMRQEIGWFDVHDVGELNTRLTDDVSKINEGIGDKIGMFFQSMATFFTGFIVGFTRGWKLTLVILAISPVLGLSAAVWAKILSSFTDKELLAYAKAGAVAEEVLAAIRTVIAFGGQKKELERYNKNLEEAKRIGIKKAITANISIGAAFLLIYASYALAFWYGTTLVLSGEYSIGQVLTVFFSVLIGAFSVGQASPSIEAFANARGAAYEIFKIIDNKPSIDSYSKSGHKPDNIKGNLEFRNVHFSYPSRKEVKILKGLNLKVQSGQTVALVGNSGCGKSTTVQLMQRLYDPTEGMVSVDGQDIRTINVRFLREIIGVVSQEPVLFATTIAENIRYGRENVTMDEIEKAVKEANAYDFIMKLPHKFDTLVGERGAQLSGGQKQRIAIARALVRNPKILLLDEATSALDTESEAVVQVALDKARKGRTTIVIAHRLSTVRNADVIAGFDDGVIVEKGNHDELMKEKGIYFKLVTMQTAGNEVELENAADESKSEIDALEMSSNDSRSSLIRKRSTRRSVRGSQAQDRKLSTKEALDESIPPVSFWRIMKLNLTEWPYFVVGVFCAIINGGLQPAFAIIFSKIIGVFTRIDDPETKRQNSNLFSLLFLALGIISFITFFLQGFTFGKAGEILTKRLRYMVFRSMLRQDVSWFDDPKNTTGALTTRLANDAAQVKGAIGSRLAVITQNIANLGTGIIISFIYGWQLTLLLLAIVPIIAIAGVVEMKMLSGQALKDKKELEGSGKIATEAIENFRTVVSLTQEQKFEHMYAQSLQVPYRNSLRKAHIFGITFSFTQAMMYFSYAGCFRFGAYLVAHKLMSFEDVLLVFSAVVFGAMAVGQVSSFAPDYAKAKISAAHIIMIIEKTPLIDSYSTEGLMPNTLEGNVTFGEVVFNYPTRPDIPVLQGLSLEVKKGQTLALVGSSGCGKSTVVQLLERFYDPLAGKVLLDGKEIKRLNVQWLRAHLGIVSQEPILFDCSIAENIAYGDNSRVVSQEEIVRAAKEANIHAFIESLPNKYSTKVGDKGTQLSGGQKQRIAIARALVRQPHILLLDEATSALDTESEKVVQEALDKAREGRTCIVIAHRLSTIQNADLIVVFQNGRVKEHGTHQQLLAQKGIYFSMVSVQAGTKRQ

Row | Ratio [2] | IC50 (K562 [3]) [µM] | Structure (SMILES) | IC50 [1] [µM] | survival rate (K562/A02 [4]) [%] | inhibition (K562/A02 [5]) | survival rate (K562/A02 [6]) [%] | inhibition (K562/A02 [7]) | Activity (K562 [8]) | inhibition (K562/A02 [9]) | survival rate (K562/A02 [10]) [%]
1 | 1.03 | > 100 | COc1cc2c(c3c1OCO3)-c1c(cc(OC)c3c1OCO3)C(=O)N(CCN1CCN(C)CC1)C2 | > 100 | – | – | – | – | – | – | –
2 | 1.65 | > 100 | COc1cc2c(c3c1OCO3)-c1c(cc(OC)c3c1OCO3)C(=O)N(CCN1CCCC1)C2 | > 100 | – | – | – | – | – | – | –
3 | 2.84 | > 100 | CCCN(CCC)CCN1Cc2cc(OC)c3c(c2-c2c(cc(OC)c4c2OCO4)C1=O)OCO3 | > 100 | – | – | – | – | – | – | –
4 | 2.57 | 62.4 | CCN(CC)CCN1Cc2cc(OC)c3c(c2-c2c(cc(OC)c4c2OCO4)C1=O)OCO3 | 94.8 | – | – | – | – | – | – | –
5 | 1.44 | > 100 | COc1cc2c(c3c1OCO3)-c1c(cc(OC)c3c1OCO3)C(=O)N(CCN(C)C)C2 | > 100 | – | – | – | – | – | – | –

More lines, now with the values behind:

Row | Structure (SMILES) | Ratio [2] | IC50 (K562 [3]) [µM] | IC50 [1] [µM] | survival rate (K562/A02 [4]) [%] | inhibition (K562/A02 [5]) | survival rate (K562/A02 [6]) [%] | inhibition (K562/A02 [7]) | Activity (K562 [8]) | inhibition (K562/A02 [9]) | survival rate (K562/A02 [10]) [%]
6 | COc1cc2c(c3c1OCO3)-c1c(cc(OC)c3c1OCO3)C(=O)N(CCN1CCN(Cc3ccccc3)CC1)C2 | 14.11 | 49.2 | 56.3 | 7.5 | Dose-dependent effect | 33.9 | Dose-dependent effect | inactive | Dose-dependent effect | 19.9
7 | COc1cc2c(c3c1OCO3)-c1c(cc(OC)c3c1OCO3)C(=O)N(CCN1CCOCC1)C2 | 3.23 | > 100 | > 100 | – | – | – | – | – | – | –
8 | COc1cc2c(c3c1OCO3)-c1c(cc(OC)c3c1OCO3)C(=O)N(CCN1CCCCC1)C2 | 3.46 | 90 | 91.1 | – | – | – | – | – | – | –
9 | COc1ccc(CCN(C)CCCC(C#N)(c2ccc(OC)c(OC)c2)C(C)C)cc1OC (configuration not stated) [VERAPAMIL] | 4.16 | – | – | – | – | – | – | – | – | –
